Source: publication PMC12531995 (RSC Advances, 2025)
Marks after values point to notes of the source that are not given here.

How the values were obtained:
[1] = test system: carrageenan-induced paw edema in rats; conditions: cited from earlier work
[2] = test system: pilocarpine-induced seizures in mice; experiment: Pilocarpine-induced seizure; assay type: in vivo
Outline: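 Male mice, n = 10 per group. Vehicle (0.5% CMC) or test compound (20 mg kg−1) given orally 30 min before pilocarpine (300 mg kg−1, i.p.) to induce status epilepticus. Valproic acid reference was 300 mg kg−1 orally, 30 min prior. Non-epileptic controls got vehicle only. Scored latency to forelimb clonus (stage 3), severity at 30, 60, 90 and 120 min, and 24 h survival. Mean ± SD.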

[3] = test system: PTZ-induced seizures in mice; experiment: Pentylenetetrazol; assay type: in vivo; conditions: Mus musculus, po, 24 h, read-out: 24 h mortality
Outline: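 Mice were randomised into ten groups of ten. Animals were dosed orally, with 0.5% carboxymethyl cellulose as the negative-control vehicle. Seizures were then induced by intraperitoneal pentylenetetrazol at a convulsive dose of 85 mg kg−1.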

## Cc1ccc(-c2cc(C(F)(F)F)nn2-c2ccc(S(N)(=O)=O)cc2)cc1 [Celecoxib]
[1]; 1st hour post-carrageenan, oral, mean ± SD, n = 6
  Paw thickness difference, 1st hour: 1.4 ± 0.38 mm
[1]; 1st hour, vs carrageenan group
  Percentage of inhibition of paw thickness, 1st hour: 29.31%
[1]; 2nd hour post-carrageenan, oral, mean ± SD, n = 6
  Paw thickness difference, 2nd hour: 2.36 ± 0.51 mm
[1]; 2nd hour, vs carrageenan group
  Percentage of inhibition of paw thickness, 2nd hour: 28.34%
[1]; 3rd hour post-carrageenan, oral, mean ± SD, n = 6
  Paw thickness difference, 3rd hour: 2.83 ± 0.43 mm
[1]; 3rd hour, vs carrageenan group
  Percentage of inhibition of paw thickness, 3rd hour: 33%
[1]; 4th hour post-carrageenan, oral, mean ± SD, n = 6
  Paw thickness difference, 4th hour: 3.01 ± 0.57 mm
[1]; 4th hour, vs carrageenan group
  Percentage of inhibition of paw thickness, 4th hour: 40.39%
[1]; 5th hour post-carrageenan, oral, mean ± SD, n = 6
  Paw thickness difference, 5th hour: 3.10 ± 0.23 mm
[1]; 5th hour, vs carrageenan group
  Percentage of inhibition of paw thickness, 5th hour: 41.65%
[1]; 5 hour mark
  weight gain (paw): 68.15%
[1]; right vs left paw, mean ± SD, n = 6
  Paw weight increase: 29.95 ± 2.20^ab %

## CCCC(CCC)C(=O)O [Valproic acid (VI), valproic acid]
[2]; compounds 20 mg kg^−1, valproic acid 300 mg kg^−1 orally, mice n = 10
  24 h Survival: 60%
[2]; mice n = 10, compounds 20 mg kg^−1 orally, valproic acid 300 mg kg^−1 orally, 30 minutes before pilocarpine 300 mg kg^−1 i.p., mean ± SD
  Onset (latency to forelimb clonus, stage 3): 10.65 ± 0.52^a mins
[2]; vs pilocarpine group, 120 min
  Reduction of final seizure severity: 60%
[3]
  mortality at 20 mg/kg: 30%
